Test results published in ChEMBL document CHEMBL4342472, “Investigation of Inactive-State κ Opioid Receptor Homodimerization via Single-Molecule Microscopy Using New Antagonistic Fluorescent Probes” (J Med Chem, 2020).
Calls of active or inactive are those of the source. The calls are words filed in the database; no cut-off is given here.

Legend:
[1] = target: T1, Kappa-type opioid receptor (Homo sapiens, UniProt P41145); assay: Displacement of [3H]-diprenorphine from recombinant human KOR transiently expressed in HEK293 cell membranes measured after 60 mins
Outline: (§1)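 Membranes from HEK293T cells transiently transfected with human DOR, KOR or MOR; [3H]diprenorphine final 0.3 nM (DOR, KOR) or 0.2-0.3 nM (MOR) with varying competitor, 60 min at 37 °C in Tris/MgCl2/EDTA buffer pH 7.4. Nonspecific binding with 10 μM naloxone; IC50 by nonlinear regression converted to Ki via Cheng-Prusoff; selectivity as Ki ratio.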

[2] = target: Delta-type opioid receptor (Homo sapiens, UniProt P41143); assay: Displacement of [3H]-diprenorphine from recombinant human DOR transiently expressed in HEK293 cell membranes measured after 60 mins; outline: as §1
[3] = target: Mu-type opioid receptor (Homo sapiens, UniProt P35372); assay: Displacement of [3H]-diprenorphine from recombinant human MOR transiently expressed in HEK293 cell membranes measured after 60 mins; outline: as §1
[4] = species on record: Homo sapiens; assay: Selectivity ratio of Ki for displacement of [3H]-diprenorphine from recombinant human DOR transiently expressed in HEK293 cell membranes to Ki for displacement of [3H]-diprenorphine from recombinant human KOR transiently expressed in HEK293 cell membranes; outline: as §1
[5] = species on record: Homo sapiens; assay: Selectivity ratio of Ki for displacement of [3H]-diprenorphine from recombinant human MOR transiently expressed in HEK293 cell membranes to Ki for displacement of [3H]-diprenorphine from recombinant human KOR transiently expressed in HEK293 cell membranes; outline: as §1
[6] = target: T1, Kappa-type opioid receptor; assay: Inverse agonist activity at recombinant human KOR transiently expressed in HEK293T cells co-expressing G-alphaqi assessed as reduction in dynorphin A-stimulated inositol phosphate accumulation measured after 180 mins by HTRF assay; type: functional, cell-based
[7] = target: T1, Kappa-type opioid receptor; assay: Partial agonist activity at EA-tagged beta-arrestin2 fused KOR (unknown origin) stably expressed in HEK293 cells assessed as induction of beta-arrestin2 recruitment measured after 300 mins by chemiluminescence assay; type: cell-based
Outline: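 PathHunter: HEK-293 cells stably expressing EA-tagged β-arrestin-2, transiently transfected with ProLink-tagged KOR-PK2; plated after 24 h, held a further 24 h at 37 °C. Compounds 1 pM to 10 μM final, 300 min at 37 °C, then detection mix 60 min at room temperature; chemiluminescence normalized to basal and dynorphin A maximum, nonlinear regression.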

[8] = target: T1, Kappa-type opioid receptor; assay: Binding affinity to recombinant human KOR expressed in CHOK1 cells assessed as compound-coupled receptor mobility by measuring distribution in immobile phase at 100 nM measured after 20 mins by TIRF-SMM based TA-MSD analysis; type: cell-based
Outline: (§2)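 Wild-type human KOR transiently transfected into CHO-K1 cells (Lipofectamine 2000); labelled 4 h post-transfection with probe at 100 nM for 20 min, washed in HEPES imaging buffer pH 7.3 and imaged by TIRF at 20 °C. Trajectories from automated particle tracking; time-averaged MSD of individual trajectories fitted to obtain diffusion coefficient and assign motion class.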

[9] = target: T1, Kappa-type opioid receptor; assay: Binding affinity to recombinant human KOR expressed in CHOK1 cells assessed as compound-coupled receptor mobility by measuring distribution in sub-diffusion phase at 100 nM measured after 20 mins by TIRF-SMM based TA-MSD analysis; type: cell-based; outline: as §2
[10] = target: T1, Kappa-type opioid receptor; assay: Binding affinity to recombinant human KOR expressed in CHOK1 cells assessed as compound-coupled receptor mobility by measuring distribution in normal diffusion phase at 100 nM measured after 20 mins by TIRF-SMM based TA-MSD analysis; type: cell-based; outline: as §2
[11] = target: T1, Kappa-type opioid receptor; assay: Binding affinity to recombinant human KOR expressed in CHOK1 cells assessed as compound-coupled receptor mobility by measuring distribution in super diffusion phase at 100 nM measured after 20 mins by TIRF-SMM based TA-MSD analysis; type: cell-based; outline: as §2
[12] = target: T1, Kappa-type opioid receptor; assay: Binding affinity to recombinant human KOR expressed in CHOK1 cells assessed as time of KOR colocalization in cell surface at 100 nM by single molecule microscopic analysis; type: cell-based
Outline: (§3)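 Human KOR transiently expressed in CHO-K1 cells, labelled 4 h post-transfection with Cy5 probe (10 nM) and Cy3 probe (100 nM), rapid wash, TIRF single-molecule imaging at 20 °C in HEPES buffer pH 7.3. Particles tracked automatically; observed co-localization durations deconvolved (Lucy-Richardson) against a CD86-SNAP (SiR-labelled) non-interacting control.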

[13] = target: T1, Kappa-type opioid receptor; assay: Binding affinity to recombinant human KOR transiently expressed in CHOK1 cells measured after 20 mins by TIRF microscopic analysis; type: cell-based
Outline: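 Saturation binding on CHO-K1 cells transiently expressing human KOR (24 h post-transfection): 20 min incubation at 37 °C with each ligand concentration in complete medium, one wash in HEPES buffer pH 7.3, TIRF imaging. Mean whole-cell intensity (>30 cells per concentration), normalized to highest concentration, fitted by nonlinear regression for Kd; three replicates.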

[14] = target: T1, Kappa-type opioid receptor; assay: Binding affinity to recombinant human KOR transiently expressed in CHOK1 cells at 50 nM measured 20 mins post compound washout by TIRF microscopic analysis relative to control; type: cell-based
Outline: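 CHO-K1 cells transiently expressing human KOR, 24 h post-transfection; incubated 20 min at 37 °C with 50 nM fluorescent ligand in complete medium, then washed on-stage with fresh imaging buffer. TIRF images of the same cell taken every minute over 20 min; cell ROI intensity compared with pre-wash image, bleaching control included; triplicate experiments.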

[15] = target: T1, Kappa-type opioid receptor; assay: Binding affinity to recombinant human KOR expressed in CHOK1 cells assessed as time of KOR colocalization in cell surface at 10 nM by single molecule microscopic analysis; type: cell-based; outline: as §3

Chain of Delta-type opioid receptor (P41143 whole entry): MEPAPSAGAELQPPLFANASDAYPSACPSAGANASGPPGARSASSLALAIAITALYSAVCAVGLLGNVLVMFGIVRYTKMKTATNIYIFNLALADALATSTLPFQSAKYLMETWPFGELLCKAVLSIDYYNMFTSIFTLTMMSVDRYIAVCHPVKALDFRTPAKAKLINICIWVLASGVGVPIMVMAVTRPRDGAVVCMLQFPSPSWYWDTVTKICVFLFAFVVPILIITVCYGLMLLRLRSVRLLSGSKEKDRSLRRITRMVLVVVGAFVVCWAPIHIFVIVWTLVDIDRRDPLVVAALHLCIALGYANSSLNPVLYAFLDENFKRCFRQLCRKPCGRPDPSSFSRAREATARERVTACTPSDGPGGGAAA
T1 sequence (P41145 whole entry): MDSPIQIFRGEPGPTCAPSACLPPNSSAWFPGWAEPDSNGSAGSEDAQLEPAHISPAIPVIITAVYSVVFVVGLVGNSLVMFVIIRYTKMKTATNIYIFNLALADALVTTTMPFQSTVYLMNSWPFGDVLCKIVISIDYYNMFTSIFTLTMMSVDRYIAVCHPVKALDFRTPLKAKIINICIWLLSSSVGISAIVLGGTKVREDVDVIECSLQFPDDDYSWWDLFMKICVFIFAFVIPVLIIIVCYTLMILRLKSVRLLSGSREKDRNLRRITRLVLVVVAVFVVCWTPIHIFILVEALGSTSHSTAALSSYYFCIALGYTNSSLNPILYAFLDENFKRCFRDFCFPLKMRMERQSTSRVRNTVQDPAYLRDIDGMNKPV
Chain of Mu-type opioid receptor (P35372 whole entry): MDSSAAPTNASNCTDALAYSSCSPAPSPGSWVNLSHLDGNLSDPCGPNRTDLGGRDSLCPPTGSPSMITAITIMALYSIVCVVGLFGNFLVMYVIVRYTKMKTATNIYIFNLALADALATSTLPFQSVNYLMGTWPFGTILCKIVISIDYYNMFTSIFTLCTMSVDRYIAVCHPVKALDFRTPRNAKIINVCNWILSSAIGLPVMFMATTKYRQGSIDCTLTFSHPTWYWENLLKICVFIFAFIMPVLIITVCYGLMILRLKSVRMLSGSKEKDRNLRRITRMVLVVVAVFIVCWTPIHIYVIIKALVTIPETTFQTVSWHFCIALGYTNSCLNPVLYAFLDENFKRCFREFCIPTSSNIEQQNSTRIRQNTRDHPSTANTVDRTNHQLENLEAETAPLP

| Compound | Ki [1] [nM] | Ki [2] [nM] | Ki [3] [nM] | Ratio Ki [4] | Ratio Ki [5] | Activity [6] | Activity [7] | Activity [8] [%] | Activity [9] [%] | Activity [10] [%] | Activity [11] [%] | TIME [12] [h] | Kd [13] [nM] | Activity [14] [%] | TIME [15] [h] |
| --- | --- | --- | --- | --- | --- | --- | --- | --- | --- | --- | --- | --- | --- | --- | --- |
| CN1/C(=C/C=C/C2=[N+](CCCCCC(=O)NCC(=O)NCC(=O)NCC(=O)NCC(=O)NCCCNC(=N)Nc3ccc4[nH]c5c(c4c3)C[C@@]3(O)[C@H]4Cc6ccc(O)c7c6[C@@]3(CCN4CC3CC3)[C@H]5O7)c3ccc(S(=O)(=O)[O-])cc3C2(C)C)C(C)(C)c2cc(S(=O)(=O)O)ccc21 | 3.2 | 280 | 110 | 88 | 34 | inactive | inactive |  |  |  |  |  |  |  |  |
| CN1/C(=C/C=C/C2=[N+](CCCCCC(=O)NCCCNC(=N)Nc3ccc4[nH]c5c(c4c3)C[C@@]3(O)[C@H]4Cc6ccc(O)c7c6[C@@]3(CCN4CC3CC3)[C@H]5O7)c3ccc(S(=O)(=O)[O-])cc3C2(C)C)C(C)(C)c2cc(S(=O)(=O)O)ccc21 | 8.6 | 31 | 380 | 4 | 44 | Active | inactive | 16 | 25 | 51 | 8 | < 2.78e-05 | 18.8 |  |  |
| CN1/C(=C/C=C/C=C/C2=[N+](CCCCCC(=O)NCC(=O)NCC(=O)NCC(=O)NCC(=O)NCCCNC(=N)Nc3ccc4[nH]c5c(c4c3)C[C@@]3(O)[C@H]4Cc6ccc(O)c7c6[C@@]3(CCN4CC3CC3)[C@H]5O7)c3ccc(S(=O)(=O)[O-])cc3C2(C)C)C(C)(C)c2cc(S(=O)(=O)O)ccc21 | 1.8 | 193 | 133 | 107 | 74 | inactive | inactive |  |  |  |  |  | 4.8 | > 90 |  |
| CN1/C(=C/C=C/C=C/C2=[N+](CCCCCC(=O)NCCCNC(=N)Nc3ccc4[nH]c5c(c4c3)C[C@@]3(O)[C@H]4Cc6ccc(O)c7c6[C@@]3(CCN4CC3CC3)[C@H]5O7)c3ccc(S(=O)(=O)[O-])cc3C2(C)C)C(C)(C)c2cc(S(=O)(=O)O)ccc21 | 1.4 | 39 | 40 | 28 | 29 | Active | inactive |  |  |  |  |  | 9.5 | > 90 | < 2.78e-05 |
| CN1/C(=C/C=C/C=C/C2=[N+](CCCCCC(=O)NCC(=O)NCC(=O)NCCCNC(=N)Nc3ccc4[nH]c5c(c4c3)C[C@@]3(O)[C@H]4Cc6ccc(O)c7c6[C@@]3(CCN4CC3CC3)[C@H]5O7)c3ccc(S(=O)(=O)[O-])cc3C2(C)C)C(C)(C)c2cc(S(=O)(=O)O)ccc21 | 1.1 | 106 | 100 | 100 | 91 | inactive | inactive |  |  |  |  |  |  | > 90 |  |
